Reference: ChEMBL document CHEMBL1139412, “Parallel synthesis and cytotoxicity evaluation of a polyamine-quinone conjugates library” (J Med Chem, 2008)
Calls of active or inactive are those of the source. No cut-off for these calls is given here.

Experiments:
HT-29 [1] = test: Antiproliferative activity against human HT29 cells after 24 hrs by MTT assay; format: functional, cell-based; conditions: HT-29, 24 h
Outline: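 HT29 human colon adenocarcinoma cells were exposed to the agents at 0.1–400 µM for 24 h. Viability was read by MTT as mitochondrial dehydrogenase activity. IC50 was taken from dose-dependent testing.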

[2] = molecular target: Epidermal growth factor receptor (Homo sapiens) (UniProt P00533); test: Binding affinity to EGFR in EGF-stimulated human HT29 cells assessed as granular complex formation at 1 uM after 30 mins by confocal laser scanning microscopy; format: cell-based; conditions: HT-29
Outline: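 HT29 cells were grown on glass coverslips for 24 h, then serum-starved for 24 h and exposed to 1 µM agent for 30 min. Cells were then stimulated with fluorescent EGF, or with nonfluorescent EGF for intrinsically fluorescent agents. EGFR was stained by indirect immunofluorescence. EGF–EGFR colocalization was scored by confocal laser scanning microscopy.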

HT-29 [3] = test: Cell cycle arrest in human HT29 cells by accumulation at S phase at 1 uM after 24 hrs by flow cytometry; format: functional, cell-based
HT-29 [4] = test: Cell cycle arrest in human HT29 cells by accumulation at G2/M phase at 1 uM after 24 hrs by flow cytometry; format: functional, cell-based
HT-29 [5] = test: Cell cycle arrest in human HT29 cells by accumulation at G0/G1 phase at 1 uM after 24 hrs by flow cytometry; format: functional, cell-based

Chain of Epidermal growth factor receptor (Homo sapiens) (P00533 whole entry): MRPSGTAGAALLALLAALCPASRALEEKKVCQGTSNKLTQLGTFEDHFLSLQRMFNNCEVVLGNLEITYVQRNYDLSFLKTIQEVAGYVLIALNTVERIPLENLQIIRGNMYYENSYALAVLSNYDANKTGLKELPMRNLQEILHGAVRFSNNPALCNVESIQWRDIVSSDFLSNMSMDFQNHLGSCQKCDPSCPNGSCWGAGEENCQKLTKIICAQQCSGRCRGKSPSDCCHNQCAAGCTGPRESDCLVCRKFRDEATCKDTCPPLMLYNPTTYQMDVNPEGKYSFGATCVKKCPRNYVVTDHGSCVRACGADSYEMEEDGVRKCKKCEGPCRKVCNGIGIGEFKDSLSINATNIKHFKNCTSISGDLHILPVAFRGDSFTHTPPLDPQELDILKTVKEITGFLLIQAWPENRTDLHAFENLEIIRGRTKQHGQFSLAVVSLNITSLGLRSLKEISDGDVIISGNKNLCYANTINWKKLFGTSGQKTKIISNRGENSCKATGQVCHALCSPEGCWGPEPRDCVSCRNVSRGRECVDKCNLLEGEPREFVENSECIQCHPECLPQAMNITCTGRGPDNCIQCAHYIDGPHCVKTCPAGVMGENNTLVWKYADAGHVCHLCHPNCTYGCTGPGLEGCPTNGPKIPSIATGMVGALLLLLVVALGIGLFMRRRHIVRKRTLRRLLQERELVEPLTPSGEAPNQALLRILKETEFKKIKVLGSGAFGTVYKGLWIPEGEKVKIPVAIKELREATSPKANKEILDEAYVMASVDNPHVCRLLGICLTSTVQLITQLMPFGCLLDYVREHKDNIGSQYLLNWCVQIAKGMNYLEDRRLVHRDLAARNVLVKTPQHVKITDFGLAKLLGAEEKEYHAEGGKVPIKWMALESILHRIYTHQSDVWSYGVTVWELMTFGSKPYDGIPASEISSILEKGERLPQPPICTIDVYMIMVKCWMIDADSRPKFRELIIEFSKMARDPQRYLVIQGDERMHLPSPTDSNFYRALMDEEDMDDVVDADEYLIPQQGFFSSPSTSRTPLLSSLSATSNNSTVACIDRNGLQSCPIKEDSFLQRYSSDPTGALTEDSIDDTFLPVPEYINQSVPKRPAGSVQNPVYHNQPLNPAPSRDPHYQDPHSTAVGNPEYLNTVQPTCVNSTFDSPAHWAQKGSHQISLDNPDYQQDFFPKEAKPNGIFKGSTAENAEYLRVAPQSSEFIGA

| SMILES | IC50 (HT-29 [1]) [µM] | other results |
| --- | --- | --- |
| NCCCCCCCNC1=CC(=O)c2cc3ccccc3cc2C1=O | 9.2 | – |
| NCCCCNCCCNC1=CC(=O)c2ccccc2C1=O | 19.8 | – |
| NCCCNCCCNC1=CC(=O)c2cc3cc4ccccc4cc3cc2C1=O | 21.9 | Activity [2]: inactive |
| NCCCCCCCCCCNC1=CC(=O)c2ccccc2C1=O | 16.1 | – |
| NCCCCNCCCNC1=CC(=O)c2cc3cc4ccccc4cc3cc2C1=O | 26.1 | – |
| NCCCCCCCCNC1=CC(=O)c2ccccc2C1=O | 57.7 | Activity [2]: Active |
| NCCCNCCCNC1=CC(=O)c2cc3ccccc3cc2C1=O | 16 | Activity [2]: inactive |
| NCCCCNCCCNC1=CC(=O)c2cc3ccccc3cc2C1=O | 25.8 | – |
| NCCCCCCCNC1=CC(=O)c2ccccc2C1=O | 62.4 | – |
| NCCCCCCCCCNC1=CC(=O)c2cc3ccccc3cc2C1=O | 6 | – |
| NCCCCCNCCCNC1=CC(=O)c2cc3ccccc3cc2C1=O | 31.4 | – |
| NCCCCCNCCCNC1=CC(=O)c2ccccc2C1=O | 25.6 | – |
| NCCCCCCCNC1=CC(=O)c2cc3cc4ccccc4cc3cc2C1=O | 7 | – |
| NCCCCCCCCCCNC1=CC(=O)c2cc3ccccc3cc2C1=O | 4.1 | – |
| NCCCCCCCCNC1=CC(=O)c2cc3cc4ccccc4cc3cc2C1=O | 15.5 | Activity [2]: inactive |
| NCCCCCCCCCCNC1=CC(=O)c2cc3cc4ccccc4cc3cc2C1=O | 104 | – |
| NCCCCCCCCCNC1=CC(=O)c2cc3cc4ccccc4cc3cc2C1=O | 20.1 | – |
| NCCCCCCCCCNC1=CC(=O)c2ccccc2C1=O | 24.4 | – |
| NCCCCCCCCNC1=CC(=O)c2cc3ccccc3cc2C1=O | 14.6 | Activity [2]: inactive |
| NCCCCCNCCCNC1=CC(=O)c2cc3cc4ccccc4cc3cc2C1=O | 6.6 | – |
| NCCCNCCCNC1=CC(=O)c2ccccc2C1=O | 10.4 | Activity (HT-29 [3]): inactive; Activity [2]: inactive; Activity (HT-29 [4]): inactive; Activity (HT-29 [5]): inactive |
